Active and inactive are the calls of the source. No cut-off for these calls is given here.
What was measured:
[1] = Growth inhibition of human DMS144 cells by SRB assay; assay type: functional
In short: (§1)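 Human cancer cell panel; five concentrations from 10^-4 to 10^-8 M; growth measured by sulforhodamine B colorimetric method; GI50, TGI and LC50 derived from computer-analysed dose-response curves.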

[2] = Mean residence time in CD1 mouse at 10 mg/kg, ip; assay type: ADME, organism-based; design: dose 10 mg/kg, route intraperitoneal; conditions: in vivo
In short: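 Male CD-1 (Crl.) mice, 22-24 g, single 10 mg/kg ip bolus of parent drug in cremophor/DMSO/saline (20/5/75, v/v; 2 mg/mL, 5 mL/kg). Blood sampled at 0, 5, 15, 30 min, 1, 1.5, 2, 4, 6, 9, 24, 27 h, three mice per time point. Plasma extracted with acetonitrile, analysed by LC-MS/MS. Parameters calculated from mean plasma concentrations.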

[3] = system: PC-3; assay: Growth inhibition of human PC3 cells by SRB assay; assay type: functional; in short: as §1
[4] = Cmax in CD1 mouse at 10 mg/kg, ip; assay type: ADME, organism-based; design: dose 10 mg/kg, route intraperitoneal; conditions: in vivo
In short: (§2)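 Male CD-1 (Crl.) mice (22-24 g), single 10 mg/kg dose. Prodrug in 9% NaHCO3/water (1 mg/mL) given iv by tail vein or po by gavage after 4 h fast; parent given ip in cremophor/DMSO/saline 20/5/75 (2 mg/mL). Plasma sampled to 27 h, three mice per time point, acetonitrile precipitation, LC-MS/MS (ESI positive); parameters from mean plasma concentrations.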

[5] = system: HT-29; assay: Growth inhibition of human HT-29 cells by SRB assay; assay type: functional; in short: as §1
[6] = system: OVCAR-3; assay: Antitumor activity against human OVCAR-3 cells xenografted in nude mouse assessed as increase in lifespan of organism at 134 mg/kg, ip administered in Q7D x 3 schedule relative to control; assay type: functional; conditions: route intraperitoneal
[7] = system: SK-OV-3; assay: Cell cycle arrest in human SKOV3 cells assessed as decrease in accumulation at G0/G1 phase at 10 uM after 36 hrs by propidium iodide-based flow cytometry; assay type: functional
In short: (§3)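 SKOV-3 cells (DMEM/F-12, 10% fetal calf serum) treated with 10 μM for 6, 12, 24, 36 or 48 h; trypsinized, PBS-washed, fixed in 70% ice-cold ethanol overnight at -20 °C, RNase A treated, propidium iodide stained; DNA content by flow cytometry, phase percentages and hypodiploid fraction scored.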

[8] = system: A549; assay: Growth inhibition of human A549 cells by SRB assay; assay type: functional; in short: as §1
[9] = system: NCI-H460; assay: Growth inhibition of human NCI-H460 cells by SRB assay; assay type: functional; in short: as §1
[10] = system: SK-OV-3; assay: Induction of mitotic arrest in human SKOV3 cells assessed as increase in securin expression at 10 uM after 24 hrs by Western blot; assay type: functional, cell-based
In short: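 SKOV-3 cells in DMEM/F-12 with 10% fetal calf serum, treated with 10 μM or vehicle (DMSO). Lysates, 50 μg protein, resolved by SDS-PAGE, transferred to PVDF, probed for cyclin B1 or securin with β-actin loading control; ECL detection, bands quantified by phosphorimaging; at least three separate experiments.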

[11] = system: SNB-78; assay: Growth inhibition of human SNB78 cells by SRB assay; assay type: functional
In short: (§4)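 Cancer cell panel; growth measured by sulforhodamine B colorimetric method across five concentrations from 10^-4 to 10^-8 M; GI50, TGI and LC50 derived from computer-analysed dose-response curves.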

[12] = Toxicity in ip dosed nude mouse assessed as maximum tolerated dose; assay type: organism-based; conditions: in vivo
[13] = system: MDA-MB-231; assay: Growth inhibition of human MDA-MB-231 cells by SRB assay; assay type: functional; in short: as §1
[14] = system: MCF7; assay: Growth inhibition of human MCF7 cells by SRB assay; assay type: functional; in short: as §1
[15] = system: SF-295; assay: Growth inhibition of human SF295 cells by SRB assay; assay type: functional; in short: as §4
[16] = system: SK-OV-3; assay: Cell cycle arrest in human SKOV3 cells assessed as accumulation of cells with G2/M DNA at 10 uM after 36 hrs by propidium iodide-based flow cytometry; assay type: functional; in short: as §3
[17] = AUC (0 to infinity) in CD1 mouse at 10 mg/kg, ip; assay type: ADME, organism-based; design: dose 10 mg/kg, route intraperitoneal, time infinity; conditions: plasma; in short: as §2
[18] = system: HCT-116; assay: Growth inhibition of human HCT116 cells by SRB assay; assay type: functional; in short: as §1
[19] = target: MAO-A (Homo sapiens, UniProt P21397); assay: Inhibition of human MAO-A at 10 uM by enzyme assay
In short: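 Commercial spectrum screen of enzyme assays under standard protocols; percent inhibition tested at 10 μM; IC50 determined for targets showing significant inhibition at that concentration; SEM given where multiple independent determinations.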

[20] = system: KM12; assay: Growth inhibition of human KM12 cells by SRB assay; assay type: functional; in short: as §1
[21] = system: SK-OV-3; assay: Cell cycle arrest in human SKOV3 cells assessed as increase in accumulation of hypodiploid cells at 10 uM after 48 hrs by propidium iodide-based flow cytometry; assay type: functional; in short: as §3
[22] = system: SK-OV-3; assay: Cell cycle arrest in human SKOV3 cells assessed as increase in accumulation at G2/M phase at 10 uM after 36 hrs by propidium iodide-based flow cytometry; assay type: functional; in short: as §3
[23] = Growth inhibition of human RXF631L cells by SRB assay; assay type: functional, RXF 631; in short: as §4
[24] = system: SF-539; assay: Growth inhibition of human SF539 cells by SRB assay; assay type: functional; in short: as §4
[25] = system: OVCAR-8; assay: Growth inhibition of human OVCAR8 cells by SRB assay; assay type: functional; in short: as §1
[26] = system: HCT-15; assay: Growth inhibition of human HCT15 cells by SRB assay; assay type: functional; in short: as §1
[27] = target: Glutamate decarboxylase (Clostridium perfringens (strain 13 / Type A)) (UniProt Q8XIQ6); assay: Inhibition of Clostridium perfringens glutamate decarboxylase at 10 uM by enzyme assay
In short: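 Single-concentration screen at 10 μM in a contract enzyme assay panel run under standard protocols. Read-out is percent inhibition of the enzyme.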

[28] = system: ACHN; assay: Growth inhibition of human ACHN cells by SRB assay; assay type: functional; in short: as §1
[29] = Growth inhibition of human BSY1 cells by SRB assay; assay type: functional, BSY-1; in short: as §1

Sequence of MAO-A (P21397 whole entry): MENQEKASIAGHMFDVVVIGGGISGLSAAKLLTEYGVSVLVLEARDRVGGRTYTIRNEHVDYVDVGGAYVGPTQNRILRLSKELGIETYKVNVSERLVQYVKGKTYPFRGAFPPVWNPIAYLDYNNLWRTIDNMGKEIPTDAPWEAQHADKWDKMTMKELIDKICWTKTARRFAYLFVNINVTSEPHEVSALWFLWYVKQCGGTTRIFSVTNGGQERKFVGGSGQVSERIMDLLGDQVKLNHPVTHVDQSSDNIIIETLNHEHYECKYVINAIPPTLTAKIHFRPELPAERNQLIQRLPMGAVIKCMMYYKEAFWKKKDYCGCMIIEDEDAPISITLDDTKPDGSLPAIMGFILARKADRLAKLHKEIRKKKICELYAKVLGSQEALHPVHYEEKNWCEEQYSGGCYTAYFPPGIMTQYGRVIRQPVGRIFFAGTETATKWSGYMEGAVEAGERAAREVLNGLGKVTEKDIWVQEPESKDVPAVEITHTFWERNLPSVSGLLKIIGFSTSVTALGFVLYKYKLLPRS

`O=c1cc(-c2ccccc2F)[nH]c2cc3c(cc12)OCO3` showed a GI50 ([1]; DMS144) of 0.0537 µM, a CC50 ([1]; DMS144, read-out: pLC50 (converted)) greater than 100 µM and a TGI ([1]; DMS144, read-out: pTGI (converted)) of 0.676 µM. It also gave an MRT [2] of 7.3 h, a GI50 ([3]; PC-3) of 0.0759 µM and a CC50 ([3]; PC-3, read-out: pLC50 (converted)) greater than 100 µM. It also gave a TGI ([3]; PC-3, read-out: pTGI) greater than 100 µM, a Cmax [4] of 155 ng/mL and a GI50 ([5]; HT-29) of 0.309 µM. It also gave a CC50 ([5]; HT-29, read-out: pLC50 (converted)) greater than 100 µM, a TGI ([5]; HT-29, read-out: pTGI (converted)) of 1.2 µM and an Activity [6] of 133%. The Activity [7] was “Active”, the GI50 ([8]; A549) was 0.692 µM and the CC50 ([8]; A549, read-out: pLC50 (converted)) was greater than 100 µM. For the same compound, the TGI ([8]; A549, read-out: pTGI) was greater than 100 µM, the GI50 ([9]; NCI-H460, read-out: pGI50 (converted)) was greater than 100 µM and the CC50 ([9]; NCI-H460, read-out: pLC50 (converted)) was greater than 100 µM. The TGI ([9]; NCI-H460, read-out: pTGI) was greater than 100 µM, the Activity [10] was “Active” and the GI50 ([11]; SNB-78) was 0.219 µM. For the same compound, the CC50 ([11]; SNB-78, read-out: pLC50 (converted)) was greater than 100 µM, the TGI ([11]; SNB-78, read-out: pTGI (converted)) was 12 µM and the MTD [12] was 200 mg/kg. For the same compound, the GI50 ([13]; MDA-MB-231) was 0.155 µM, the CC50 ([13]; MDA-MB-231, read-out: pLC50 (converted)) was greater than 100 µM and the TGI ([13]; MDA-MB-231, read-out: pTGI (converted)) was 52.5 µM. It also gave a GI50 ([14]; MCF7) of 0.158 µM, a CC50 ([14]; MCF7, read-out: pLC50 (converted)) greater than 100 µM and a TGI ([14]; MCF7, read-out: pTGI) greater than 100 µM. It also gave a GI50 ([15]; SF-295) of 0.115 µM, a CC50 ([15]; SF-295, read-out: pLC50 (converted)) greater than 100 µM and a TGI ([15]; SF-295, read-out: pTGI (converted)) of 52.5 µM. The Activity [16] was “Active”, the AUC(0-inf) [17] was 417 ng·h/mL and the GI50 ([18]; HCT-116) was 0.0646 µM. It also gave a CC50 ([18]; HCT-116, read-out: pLC50 (converted)) greater than 100 µM, a TGI ([18]; HCT-116, read-out: pTGI) greater than 100 µM and an inhibition at 10 µM [19] of 52%. The GI50 ([20]; KM12) was 0.0676 µM, the CC50 ([20]; KM12, read-out: pLC50 (converted)) was greater than 100 µM and the TGI ([20]; KM12, read-out: pTGI) was greater than 100 µM. For the same compound, the Activity [21] was “Active”, the Activity [22] was “Active” and the GI50 ([23]; RXF 631) was 0.0794 µM. For the same compound, the CC50 ([23]; RXF 631, read-out: pLC50 (converted)) was greater than 100 µM, the TGI ([23]; RXF 631, read-out: pTGI (converted)) was 0.501 µM and the GI50 [24] was 0.12 µM. It also gave a CC50 ([24]; read-out: pLC50 (the source's name) (converted)) of 89.1 µM, a TGI ([24]; read-out: pTGI (converted)) of 0.501 µM and a GI50 ([25]; OVCAR-8) of 0.162 µM. For the same compound, the CC50 ([25]; OVCAR-8, read-out: pLC50 (converted)) was greater than 100 µM, the TGI ([25]; OVCAR-8, read-out: pTGI (converted)) was 0.794 µM and the GI50 ([26]; HCT-15) was 0.0501 µM. It also gave a CC50 ([26]; HCT-15, read-out: pLC50 (converted)) greater than 100 µM, a TGI ([26]; HCT-15, read-out: pTGI) greater than 100 µM and an inhibition [27] of 66%. The GI50 [28] was 0.389 µM, the CC50 ([28]; read-out: pLC50 (converted)) was greater than 100 µM and the TGI ([28]; read-out: pTGI) was greater than 100 µM. It also gave a GI50 ([29]; BSY-1) of 0.324 µM, a CC50 ([29]; BSY-1, read-out: pLC50 (converted)) greater than 100 µM and a TGI ([29]; BSY-1, read-out: pTGI (converted)) of 13.2 µM.

Reference: ChEMBL document CHEMBL1154907, “Synthesis and preclinical evaluations of 2-(2-fluorophenyl)-6,7-methylenedioxyquinolin-4-one monosodium phosphate (CHM-1-P-Na) as a potent antitumor agent” (J Med Chem, 2010)
